Source: ChEMBL document CHEMBL4033636, “Identification of selective inhibitors of sphingosine kinases 1 and 2 through a structure-activity relationship study of 4-epi-jaspine B” (Bioorg Med Chem, 2017)

Tests used:
Sphingosine kinase 2 [1] = biological target: T1, Sphingosine kinase 2 (Homo sapiens, UniProt Q9NRA0); test: Inhibition of human SphK2 using sphingosine as substrate after 15 to 20 mins in presence of [gamma-32P]ATP by Cerenkov counting method
T1 sequence (Q9NRA0 whole entry): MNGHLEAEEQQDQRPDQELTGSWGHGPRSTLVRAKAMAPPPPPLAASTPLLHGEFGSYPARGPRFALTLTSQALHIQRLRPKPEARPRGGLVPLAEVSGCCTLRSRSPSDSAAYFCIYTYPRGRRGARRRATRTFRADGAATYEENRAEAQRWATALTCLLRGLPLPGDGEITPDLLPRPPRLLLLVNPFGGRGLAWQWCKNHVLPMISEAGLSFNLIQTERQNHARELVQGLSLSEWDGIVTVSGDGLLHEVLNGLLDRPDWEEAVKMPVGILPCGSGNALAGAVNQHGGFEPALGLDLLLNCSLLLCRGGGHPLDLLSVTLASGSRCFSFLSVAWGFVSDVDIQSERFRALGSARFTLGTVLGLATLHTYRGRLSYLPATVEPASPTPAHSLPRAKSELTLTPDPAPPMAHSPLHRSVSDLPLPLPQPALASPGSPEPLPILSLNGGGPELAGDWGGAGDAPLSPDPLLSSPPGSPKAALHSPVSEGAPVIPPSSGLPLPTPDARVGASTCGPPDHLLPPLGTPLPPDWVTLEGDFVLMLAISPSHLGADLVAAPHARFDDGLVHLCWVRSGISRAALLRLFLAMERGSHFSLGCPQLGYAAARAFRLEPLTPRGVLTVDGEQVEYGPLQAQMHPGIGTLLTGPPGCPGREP

Sphingosine kinase 1 [2] = biological target: T2, Sphingosine kinase 1 (Homo sapiens, UniProt Q9NYA1); test: Inhibition of human SphK1 using sphingosine as substrate after 15 to 20 mins in presence of [gamma-32P]ATP by Cerenkov counting method
Sphingosine kinase 2 [3] = biological target: T1, Sphingosine kinase 2; test: Inhibition of recombinant N-terminal GST-tagged human SphK2 (1 to 618 residues) expressed in baculovirus expression system using sphingosine as substrate after 1 hr in presence of ATP by off-chip mobility shift assay
Method in brief: (§1)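 GST-fusion kinases purified on glutathione sepharose. Compounds in DMSO diluted fourfold into 20 mM HEPES pH 7.5, 0.01% Triton X-100, 2 mM DTT. Reaction: 1 µM sphingosine, 5 mM MgCl2, ATP 25 µM (SphK1) or 600 µM (SphK2), room temperature 1 h, n = 2. Read-out: P/(P+S) from electrophoretic peak heights. […] IC50 fitted.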

Sphingosine kinase 1 [4] = biological target: T2, Sphingosine kinase 1; test: Inhibition of recombinant N-terminal GST-tagged human SphK1 (1 to 384 residues) expressed in baculovirus expression system using sphingosine as substrate after 1 hr in presence of ATP by off-chip mobility shift assay; method in brief: as §1
Sphingosine kinase 1 [5] = biological target: T2, Sphingosine kinase 1; test: Inhibition of recombinant human SphK1 using NBD-sphingosine as substrate after 2 hrs in presence of ATP by HPLC method
Sphingosine kinase 2 [6] = biological target: T1, Sphingosine kinase 2; test: Inhibition of recombinant human SphK2 using NBD-sphingosine as substrate after 2 hrs in presence of ATP by HPLC method
Sphingosine kinase 1 [7] = biological target: T2, Sphingosine kinase 1; test: Inhibition of recombinant human SphK1 expressed in baculovirus infected sf9 cells using D-erythro-sphingosine as substrate in presence of [gamma-33P]ATP by scintillation counting method
Sphingosine kinase 2 [8] = biological target: T3, Sphingosine kinase 2 (Mus musculus, UniProt Q9JIA7); test: Inhibition of recombinant mouse SphK2 expressed in baculovirus infected sf9 cells using D-erythro-sphingosine as substrate in presence of [gamma-33P]ATP by scintillation counting method
T3 sequence (Q9JIA7 whole entry): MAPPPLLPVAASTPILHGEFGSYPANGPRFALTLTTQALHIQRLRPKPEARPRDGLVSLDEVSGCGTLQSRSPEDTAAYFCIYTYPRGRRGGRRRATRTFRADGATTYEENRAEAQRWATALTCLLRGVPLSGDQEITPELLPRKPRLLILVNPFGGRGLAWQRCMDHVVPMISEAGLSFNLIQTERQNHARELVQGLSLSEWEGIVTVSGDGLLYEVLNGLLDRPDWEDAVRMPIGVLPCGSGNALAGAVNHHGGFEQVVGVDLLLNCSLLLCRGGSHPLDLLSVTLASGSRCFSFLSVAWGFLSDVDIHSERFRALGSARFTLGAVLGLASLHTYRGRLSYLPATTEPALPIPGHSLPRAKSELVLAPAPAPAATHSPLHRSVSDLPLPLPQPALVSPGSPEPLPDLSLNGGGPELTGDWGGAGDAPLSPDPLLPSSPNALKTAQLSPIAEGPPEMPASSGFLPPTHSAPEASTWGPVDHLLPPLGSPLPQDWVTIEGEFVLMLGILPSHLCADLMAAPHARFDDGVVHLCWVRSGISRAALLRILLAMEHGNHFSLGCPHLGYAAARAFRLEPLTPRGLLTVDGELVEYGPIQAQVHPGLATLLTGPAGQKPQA

Sphingosine kinase 1 [9] = biological target: T2, Sphingosine kinase 1; test: Inhibition of human SphK1 using sphingosine as substrate in presence of [gamma-32P]ATP

T2 sequence (Q9NYA1 whole entry, the tested form may be a part): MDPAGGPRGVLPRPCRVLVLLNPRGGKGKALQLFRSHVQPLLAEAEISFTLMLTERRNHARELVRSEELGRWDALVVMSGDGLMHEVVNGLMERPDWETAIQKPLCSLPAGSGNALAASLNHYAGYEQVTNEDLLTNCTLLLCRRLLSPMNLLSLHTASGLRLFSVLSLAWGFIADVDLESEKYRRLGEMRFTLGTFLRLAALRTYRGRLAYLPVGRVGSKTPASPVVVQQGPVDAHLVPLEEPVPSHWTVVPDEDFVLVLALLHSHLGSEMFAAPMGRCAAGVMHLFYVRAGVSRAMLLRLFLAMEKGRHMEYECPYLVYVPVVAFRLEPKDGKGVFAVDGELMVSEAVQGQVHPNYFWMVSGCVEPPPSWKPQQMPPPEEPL

| IC50 (Sphingosine kinase 2 [3]) | IC50 (Sphingosine kinase 1 [4]) | SMILES | other results |
| --- | --- | --- | --- |
| > 30000 nM | > 30000 nM | CCCCCCCCCOCCCC[C@@H]1OC[C@@H](N)[C@@H]1O | – |
| 780 nM | 380 nM | N[C@@H]1CO[C@@H](CCCCCCCCCCCOCC2CCCCC2)[C@H]1O | – |
| 1300 nM | 2800 nM | N[C@@H]1CO[C@@H](CCCCCCCCOCC2CCCCC2)[C@H]1O | – |
| 460 nM | 670 nM | N[C@@H]1CO[C@@H](CCCCCCCCCOCC2CCCCC2)[C@H]1O | – |
| 1700 nM | 12000 nM | CCCCCCCCCc1cccc(CC[C@@H]2OC[C@@H](N)[C@@H]2O)c1 | – |
| 600 to 740 nM | 820 to 1100 nM | CCCCCCCCCCCCCC[C@@H]1OC[C@@H](N)[C@@H]1O | – |
| 670 nM | 420 nM | CCCCCCCCCCc1ccc(CC[C@@H]2OC[C@@H](N)[C@@H]2O)cc1 | – |
| 2100 nM | 16000 nM | CCCCCCCCc1cccc(CC[C@@H]2OC[C@@H](N)[C@@H]2O)c1 | – |
| 3900 nM | 9600 nM | CCCCCCCOCCCCCC[C@@H]1OC[C@@H](N)[C@@H]1O | – |
| > 30000 nM | 4000 nM | CCCCCCCCCCCCCC[C@@H]1OC[C@@H](N)[C@@H]1OC | – |
| 240 nM | 220 nM | N[C@@H]1CO[C@@H](CCCCCCCCCCOCC2CCCCC2)[C@H]1O | – |
| 840 nM | 710 nM | CC(C)COCCCCCCCCCCC[C@@H]1OC[C@@H](N)[C@@H]1O | – |

Second part, the compound before the results:

| SMILES | IC50 (Sphingosine kinase 2 [3]) | IC50 (Sphingosine kinase 1 [4]) | other results |
| --- | --- | --- | --- |
| CCCCCCCCc1ccc(CC[C@@](N)(CO)COC)cc1 | – | – | IC50 (Sphingosine kinase 2 [1]): 27000 nM; IC50 (Sphingosine kinase 1 [2]): > 50000 nM |
| CCCCCCCCCCCCc1ccc(CC[C@@H]2OC[C@@H](N)[C@@H]2O)cc1 | 21000 nM | 880 nM | – |
| CCCCCCCCc1ccc(CC[C@@H]2OC[C@@H](N)[C@@H]2O)cc1 | 560 nM | 1400 nM | – |
| CCCCCCc1ccc(CC[C@@H]2OC[C@@H](N)[C@@H]2O)cc1 | 8300 nM | > 30000 nM | – |
| CC(=O)N(C1=C(Cl)C(=O)c2ccccc2C1=O)C1CCCCC1 | – | – | IC50 (Sphingosine kinase 1 [5]): 2000 nM; IC50 (Sphingosine kinase 2 [6]): > 100000 nM |
| CCCCCCCCc1ccccc1CC[C@@H]1OC[C@@H](N)[C@@H]1O | > 30000 nM | > 30000 nM | – |
| CCCCCCCCCCCCCC[C@@H]1OC[C@@H](NC(C)=O)[C@@H]1O | > 30000 nM | > 30000 nM | – |
| CCCCCCCCCCCCc1ccc(-c2noc(C3(C(=N)N)CC3)n2)cc1 | – | – | Ki (Sphingosine kinase 1 [7]): 40 nM; Ki (Sphingosine kinase 2 [8]): 14100 nM |
| CCCCOc1ccc(CC/C=C2\SC(=O)N(CCN)C2=O)cc1 | – | – | IC50 (Sphingosine kinase 1 [9]): > 10000 nM |
| CCCCCCCc1cccc(CC[C@@H]2OC[C@@H](N)[C@@H]2O)c1 | 2200 nM | > 30000 nM | – |
| CCCCCCCCCCCCCCc1ccc(CC[C@@H]2OC[C@@H](N)[C@@H]2O)cc1 | > 30000 nM | > 30000 nM | – |
| CCCCCCCCCCCCCC[C@@H]1OC[C@@H](NC(C)=N)[C@@H]1O | 9400 nM | 3100 nM | – |
| O=C(NCc1ccncc1)C12CC3CC(C1)CC(c1ccc(Cl)cc1)(C3)C2 [ABC-294640] | – | – | IC50 (Sphingosine kinase 1 [5]): > 100000 nM; IC50 (Sphingosine kinase 2 [6]): 60000 nM |
| CCCCCCCCCCCCCC[C@@H]1OC[C@@H](NC(=N)N)[C@@H]1O | 1900 nM | 1100 nM | – |
